Measurements published in ChEMBL document CHEMBL4396954, “A click chemistry approach for the synthesis of cyclic ureido tethered coumarinyl and 1-aza coumarinyl 1,2,3-triazoles as inhibitors of Mycobacterium tuberculosis H37Rv and their in silico studies” (Bioorg Med Chem, 2019).
Converted amounts (≈) assume the structure as drawn.

Columns and labels:
HEK293 = test: Cytotoxicity against HEK293 cells assessed as cell viability incubated for 48 hrs by MTT assay; assay type: cell-based; conditions: Homo sapiens, HEK293, 48 h
How it was run: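 HEK293 cells seeded in 96-well plates and held overnight at 37 °C, 5% CO2, 95% humidity. Cells were treated with 500, 250, 125, 62.5, 31.25 and 15.625 (units not given) for 48 h, washed twice with phosphate buffer, then given MTT (5 mg/mL stock) for 4 h at 37 °C. Formazan was dissolved in DMSO and absorbance read at 570 nm.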

[1] = system: Mycobacterium tuberculosis; test: Antitubercular activity against Mycobacterium tuberculosis H37Rv incubated for 5 days by microplate alamar blue assay; assay type: functional; conditions: 120 h
How it was run: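 M. tuberculosis H37Rv grown with compound in microplate Alamar Blue assay; plates sealed and incubated at 37 °C for five days. A 1:1 mix of Alamar Blue reagent and 10% Tween 80 was then added, followed by another 24 h. Blue was scored as no growth and pink as growth. MIC was the lowest concentration preventing blue-to-pink change.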

[2] = Chemical stability of compound in pH 6 to 8 buffer at 5 x 10^-5 M incubated for 72 hrs by spectrometric analysis; assay type: physicochemical; conditions: pH 6, 72 h, 50 µM
How it was run: (§1)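 Compound stock prepared in DMF, then diluted with DMF or with buffers of pH 6–8 to 5 × 10⁻⁵ M. Samples were kept at room temperature. UV absorption and fluorescence emission spectra were recorded and their patterns compared over 24 h and 72 h.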

[3] = Chemical stability of compound in DMF at 5 x 10^-5 M incubated for 24 hrs by spectrometric analysis; assay type: physicochemical; conditions: 50 µM; how it was run: as §1
[4] = Chemical stability of compound in DMF at 5 x 10^-5 M incubated for 72 hrs by spectrometric analysis; assay type: physicochemical; conditions: 50 µM; how it was run: as §1
[5] = Chemical stability of compound in pH 6 to 8 buffer at 5 x 10^-5 M incubated for 24 hrs by spectrometric analysis; assay type: physicochemical; conditions: pH 6, 24 h, 50 µM; how it was run: as §1

SMILES	IC50 (HEK293) [mM]	MIC [1] [µM]	Stability [2]	Stability [3]	Stability [4]	Stability [5]
Cc1cccc2c(Cn3cc(Cn4c(C)cc(=O)n(Cc5cn(Cc6cc(=O)[nH]c7c(C)cccc67)nn5)c4=O)nn3)cc(=O)[nH]c12	1.15	79.3 (≈ 50 µg/mL)	–	–	–	–
Cc1cccc2c(Cn3cc(Cn4c(=O)n(Cc5cn(Cc6cc(=O)[nH]c7c(C)cccc67)nn5)c5ccccc54)nn3)cc(=O)[nH]c12	4.34	2.5 (≈ 1.6 µg/mL)	Unstable	Stable	Unstable	Stable
Cc1cc(C)c2c(Cn3cc(Cn4cnc5c4c(=O)n(C)c(=O)n5C)nn3)cc(=O)oc2c1	–	111 (≈ 49.7 µg/mL)	–	–	–	–
O=c1cc(Cn2cc(Cn3c(=O)n(Cc4cn(Cc5cc(=O)[nH]c6cc(Cl)ccc56)nn4)c4ccccc43)nn2)c2ccc(Cl)cc2[nH]1	4.57	2.35 (≈ 1.6 µg/mL)	Unstable	Stable	Unstable	Stable
O=c1cc(Cn2cc(Cn3c(=O)n(Cc4cn(Cc5cc(=O)oc6ccc7ccccc7c56)nn4)c4ccccc43)nn2)c2c(ccc3ccccc32)o1	1.13	8.76 (≈ 6.24 µg/mL)	Unstable	Stable	Unstable	Stable
Cc1cccc2c(Cn3cc(Cn4cnc5c4c(=O)n(C)c(=O)n5C)nn3)cc(=O)[nH]c12	5.04	116 (≈ 50 µg/mL)	–	–	–	–
O=c1cc(Cn2cc(Cn3c(=O)n(Cc4cn(Cc5cc(=O)oc6c5ccc5ccccc56)nn4)c4ccccc43)nn2)c2ccc3ccccc3c2o1	3.13	2.34 (≈ 1.67 µg/mL)	Unstable	Stable	Unstable	Stable
COc1ccc2oc(=O)cc(Cn3cc(Cn4c(=O)n(Cc5cn(Cc6cc(=O)oc7ccc(OC)cc67)nn5)c5ccccc54)nn3)c2c1	4.12	4.64 (≈ 3.12 µg/mL)	Unstable	Stable	Unstable	Stable
CC(C)c1ccc2oc(=O)cc(Cn3cc(Cn4c(=O)n(Cc5cn(Cc6cc(=O)oc7ccc(C(C)C)cc67)nn5)c5ccccc54)nn3)c2c1	3.2	2.49 (≈ 1.73 µg/mL)	Unstable	Stable	Unstable	Stable
Cc1ccc2oc(=O)cc(Cn3cc(Cn4c(C)cc(=O)n(Cc5cn(Cc6cc(=O)oc7ccc(C)cc67)nn5)c4=O)nn3)c2c1	1.28	79.1 (≈ 50 µg/mL)	–	–	–	–
Cc1cc(C)c2c(Cn3cc(Cn4c(=O)n(Cc5cn(Cc6cc(=O)oc7cc(C)cc(C)c67)nn5)c5ccccc54)nn3)cc(=O)oc2c1	0.943	2.39 (≈ 1.6 µg/mL)	Unstable	Stable	Unstable	Stable
O=c1cc(Cn2cc(Cn3c(=O)n(Cc4cn(Cc5cc(=O)[nH]c6ccc(Cl)cc56)nn4)c4ccccc43)nn2)c2cc(Cl)ccc2[nH]1	12.3	2.35 (≈ 1.6 µg/mL)	Unstable	Stable	Unstable	Stable
Cc1cc(C)c2c(Cn3cc(Cn4c(C)cc(=O)n(Cc5cn(Cc6cc(=O)oc7cc(C)cc(C)c67)nn5)c4=O)nn3)cc(=O)oc2c1	–	75.7 (≈ 50 µg/mL)	–	–	–	–
COc1ccc2oc(=O)cc(Cn3cc(Cn4cnc5c4c(=O)n(C)c(=O)n5C)nn3)c2c1	1.38	55.6 (≈ 25 µg/mL)	–	–	–	–
Cc1ccc2c(Cn3cc(Cn4c(C)cc(=O)n(Cc5cn(Cc6cc(=O)oc7cc(C)ccc67)nn5)c4=O)nn3)cc(=O)oc2c1	–	79.1 (≈ 50 µg/mL)	–	–	–	–
Cc1ccc2c(Cn3cc(Cn4c(=O)n(Cc5cn(Cc6cc(=O)oc7c(C)c(C)ccc67)nn5)c5ccccc54)nn3)cc(=O)oc2c1C	3.43	2.39 (≈ 1.6 µg/mL)	Unstable	Stable	Unstable	Stable
Cc1ccc2oc(=O)cc(Cn3cc(Cn4cnc5c4c(=O)n(C)c(=O)n5C)nn3)c2c1	1.11	115 (≈ 50 µg/mL)	–	–	–	–
O=c1cc(Cn2cc(Cn3c(=O)n(Cc4cn(Cc5cc(=O)oc6ccc(Cl)cc56)nn4)c4ccccc43)nn2)c2cc(Cl)ccc2o1	–	18.3 (≈ 12.5 µg/mL)	Unstable	Stable	Unstable	Stable
O=c1cc(Cn2cc(Cn3c(=O)n(Cc4cn(Cc5cc(=O)[nH]c6ccccc56)nn4)c4ccccc43)nn2)c2ccccc2[nH]1	–	10.2 (≈ 6.25 µg/mL)	Unstable	Stable	Unstable	Stable
COc1ccc2oc(=O)cc(Cn3cc(Cn4c(C)cc(=O)n(Cc5cn(Cc6cc(=O)oc7ccc(OC)cc67)nn5)c4=O)nn3)c2c1	1.52	75.2 (≈ 50 µg/mL)	–	–	–	–
Cc1ccc2oc(=O)cc(Cn3cc(Cn4c(=O)n(Cc5cn(Cc6cc(=O)oc7ccc(C)cc67)nn5)c5ccccc54)nn3)c2c1	3.58	2.49 (≈ 1.6 µg/mL)	Unstable	Stable	Unstable	Stable
Cc1ccc2c(Cn3cc(Cn4c(=O)n(Cc5cn(Cc6cc(=O)oc7cc(C)ccc67)nn5)c5ccccc54)nn3)cc(=O)oc2c1	3.52	2.49 (≈ 1.6 µg/mL)	Unstable	Stable	Unstable	Stable
COc1ccc2c(Cn3cc(Cn4c(=O)n(Cc5cn(Cc6cc(=O)oc7cc(OC)ccc67)nn5)c5ccccc54)nn3)cc(=O)oc2c1	4.62	2.37 (≈ 1.59 µg/mL)	Unstable	Stable	Unstable	Stable
O=C(O)c1cn(C2CC2)c2cc(N3CCNCC3)c(F)cc2c1=O [CIPROFLOXACIN]	–	9.43 (≈ 3.12 µg/mL)	–	–	–	–
NC(=O)c1cnccn1 [PYRAZINAMIDE]	–	25.4 (≈ 3.12 µg/mL)	–	–	–	–
CN[C@@H]1[C@H](O[C@H]2[C@H](O[C@H]3[C@H](O)[C@@H](O)[C@H](N=C(N)N)[C@@H](O)[C@@H]3N=C(N)N)O[C@@H](C)[C@]2(O)C=O)O[C@@H](CO)[C@H](O)[C@H]1O [STREPTOMYCIN]	–	10.7 (≈ 6.25 µg/mL)	–	–	–	–
